Data published in ChEMBL document CHEMBL1136151, “Suzuki cross-coupling approaches to the synthesis of bioactive 3-substituted and 5-substituted-4-methoxy-6-methyl-2-pyrones” (Bioorg Med Chem Lett, 2003).

Experiments:
Format in all cases: functional
Candida albicans = assay: Antimicrobial activity against Candida albicans was determined after 48 hours of incubation
Summary of the method: (§1)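 Disk diffusion on yeast plates: cellulose disks carrying test compound, with an EtOH control. Incubation 48 h. The inhibition zone radius is recorded in mm.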

[1] = tested on: Schizosaccharomyces pombe; assay: Antimicrobial activity against Schizosaccharomyces pombe was determined after 48 hours of incubation; summary of the method: as §1
Fusarium oxysporum [2] = assay: Percent growth of Fusarium oxysporum after 7 days of incubation; parameters: concentration or dose not given beside the values
Summary of the method: (§2)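 Fungal plate assay: pyrone dissolved in absolute EtOH at 10mg/mL and pipetted 2 cm offset from the centre of the plate containing the organism. EtOH alone served as control. Growth is recorded as percentage of the organism after 72 h and after 7 days of incubation.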

Aspergillus niger [3] = assay: Percent growth of Aspergillus niger after 7 days of incubation; parameters: concentration or dose not given beside the values; summary of the method: as §2
Globisporangium ultimum [4] = assay: Percent growth of Pythium ultimum after 72 hours of incubation; parameters: concentration or dose not given beside the values; summary of the method: as §2
Saccharomyces cerevisiae = assay: Antimicrobial activity against Saccharomyces cerevisiae was determined after 48 hours of incubation; summary of the method: as §1
Escherichia coli = assay: Antimicrobial activity against Escherichia coli was determined after 96 hours of incubation
Summary of the method: (§3)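 Disk diffusion: cellulose disks loaded with test compound and placed on bacterial plates, with an EtOH control disk. Incubation 96 h. Read-out is the radius (mm) of the inhibition zone.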

Aspergillus niger [5] = assay: Percent growth of Aspergillus niger after 72 hours of incubation; parameters: concentration or dose not given beside the values; summary of the method: as §2
Bacillus subtilis = assay: Antimicrobial activity against Bacillus subtilis was determined after 96 hours of incubation; summary of the method: as §3
Botrytis cinerea [6] = assay: Percent growth of Botrytis cinerea after 7 days of incubation; parameters: concentration or dose not given beside the values; summary of the method: as §2
Thanatephorus cucumeris [7] = assay: Percent growth of Rhizoctonia solani after 7 days of incubation; parameters: concentration or dose not given beside the values; summary of the method: as §2
Staphylococcus aureus = assay: Antimicrobial activity against Staphylococcus aureus was determined after 96 hours of incubation; summary of the method: as §3
Fusarium oxysporum [8] = assay: Percent growth of Fusarium oxysporum after 72 hours of incubation; parameters: concentration or dose not given beside the values; summary of the method: as §2
Botrytis cinerea [9] = assay: Percent growth of Botrytis cinerea after 72 hours of incubation; parameters: concentration or dose not given beside the values; summary of the method: as §2
Globisporangium ultimum [10] = assay: Percent growth of Pythium ultimum after 7 days of incubation; parameters: concentration or dose not given beside the values; summary of the method: as §2
Thanatephorus cucumeris [11] = assay: Percent growth of Rhizoctonia solani after 72 hours of incubation; parameters: concentration or dose not given beside the values; summary of the method: as §2
[12] = tested on: Globisporangium mamillatum; assay: Percent growth of Pythium mammillatum after 72 hours of incubation; parameters: concentration or dose not given beside the values; summary of the method: as §2
[13] = tested on: Globisporangium mamillatum; assay: Percent growth of Pythium mammillatum after 7 days of incubation; parameters: concentration or dose not given beside the values; summary of the method: as §2

| Compound | Activity (Candida albicans) [mm] | Activity [1] [mm] | Growth (Fusarium oxysporum [2]) [%] | Growth (Aspergillus niger [3]) [%] | Growth (Globisporangium ultimum [4]) [%] | Activity (Saccharomyces cerevisiae) [mm] | Activity (Escherichia coli) [mm] | Growth (Aspergillus niger [5]) [%] | Activity (Bacillus subtilis) [mm] | Growth (Botrytis cinerea [6]) [%] | Growth (Thanatephorus cucumeris [7]) [%] | Activity (Staphylococcus aureus) [mm] | Growth (Fusarium oxysporum [8]) [%] | Growth (Botrytis cinerea [9]) [%] | Growth (Globisporangium ultimum [10]) [%] | Growth (Thanatephorus cucumeris [11]) [%] | Growth [12] [%] | Growth [13] [%] |
| --- | --- | --- | --- | --- | --- | --- | --- | --- | --- | --- | --- | --- | --- | --- | --- | --- | --- | --- |
| COc1cc(C)oc(=O)c1-c1ccc(C)cc1 | 0 | 0 | 60 | 100 | 100 | 0 | 20 | >95 | 16 | 100 | 100 | 0 | 11 | 58 | 100 | 55 | – | – |
| COc1cc(C)oc(=O)c1-c1ccc(C=O)cc1 | 0 | 0 | 60 | >95 | 100 | 0 | 6 | 83 | 6 | 100 | 100 | 0 | 11 | 65 | 100 | 79 | – | – |
| CCCCC/C=C/c1c(OC)cc(C)oc1=O | 0 | 0 | 56 | 95 | 61 | 0 | 0 | 90 | 20 | 100 | 100 | 0 | 11 | 53 | 75 | 47 | 42 | 100 |
| CCC/C=C/c1cc(C)oc(=O)c1 | 16 | 28 | 45 | 100 | 100 | 0 | 19 | >95 | 16 | 100 | 100 | 20 | 5 | 47 | 100 | 49 | – | – |
| COc1ccc(-c2c(OC)cc(C)oc2=O)cc1 | 0 | 0 | 60 | 82 | 100 | 0 | 0 | 70 | 0 | 100 | 100 | 0 | 7 | 62 | 100 | 81 | – | – |
| COc1cc(=O)oc(C)c1-c1ccccc1 | 0 | 0 | 51 | >90 | – | 0 | 6 | 71 | 6 | 100 | 100 | 0 | 12 | 47 | – | 67 | – | – |
| CCCCC/C=C/c1c(OC)cc(=O)oc1C | 12 | 26 | 24 | 95 | 100 | 12 | 20 | 82 | 19 | 100 | 100 | 16 | 7 | 12 | 100 | 33 | 24 | 94 |
| COc1cc(C)oc(=O)c1-c1ccc(Cl)cc1 | 0 | 0 | 60 | 95 | 100 | 30 | 18 | >95 | 17 | 100 | 100 | 0 | 8 | 58 | 100 | 51 | – | – |
| Cc1cc(/C=C/c2ccccc2)cc(=O)o1 | 0 | 18 | – | 100 | 100 | 0 | 17 | 100 | 18 | 100 | 100 | 0 | – | 59 | 100 | 47 | – | – |
| CCCC/C=C/c1c(OC)cc(=O)oc1C | 18 | 31 | 35 | >95 | 100 | 15 | 18 | 68 | 17 | 100 | 93.4 | 15 | 7 | 33 | 100 | 41 | 34 | 92 |
| COc1cc(=O)oc(C)c1/C=C/c1ccccc1 | 0 | 0 | 51 | 90 | – | 0 | 6 | 71 | 6 | 100 | 100 | 0 | 12 | 47 | – | 67 | – | – |
| COc1ccc(-c2c(OC)cc(=O)oc2C)cc1 | 11 | 18 | 61 | 90 | – | 0 | 5 | 85 | 14 | 100 | 100 | 13 | 11 | 53 | – | 69 | – | – |
| COc1cc(C)oc(=O)c1-c1cccc([N+](=O)[O-])c1 | 0 | 0 | 60 | 100 | 100 | 0 | 0 | 100 | 6 | 100 | 100 | 0 | 12 | – | 100 | – | – | – |
| CCCCCC/C=C/c1cc(C)oc(=O)c1 | 20 | 29 | 30 | 94 | 100 | 0 | 20 | 89 | 18 | 100 | 100 | 18 | 5 | 42 | 100 | 44 | – | – |
| COc1cc(C)oc(=O)c1-c1ccccc1 | 0 | 0 | 60 | 100 | 100 | 0 | 0 | >95 | 6 | 100 | 100 | 0 | 7.4 | 63 | 100 | 75 | – | – |
| CCC/C=C/c1c(OC)cc(C)oc1=O | 0 | 13 | 48 | >95 | 67 | 0 | 21 | 93 | 18 | 100 | 100 | 0 | 8 | 56 | 80 | 44 | 43 | 100 |
| CCCC/C=C/c1c(OC)cc(C)oc1=O | 0 | 0 | 48 | 91 | 37 | 0 | 20 | 77 | 19 | 100 | 100 | 21 | 8 | 51 | 57 | 43 | 35 | 100 |
| COc1cc(C)oc(=O)c1/C=C/c1ccccc1 | 0 | 0 | 60 | 100 | 100 | 0 | 0 | >95 | 0 | 100 | 100 | 0 | 11 | 58 | 100 | 92 | – | – |
